ChEMBL document CHEMBL4130549, “Synthesis and bioactivities study of new antibacterial peptide mimics: The dialkyl cationic amphiphiles” (Eur J Med Chem, 2018)
The source made the active and inactive calls. The calls are words filed in the database; no cut-off is given here.

What was measured:
Escherichia coli [1] = test: Bactericidal activity against Escherichia coli ATCC 25922 at 12 after 6 hrs by time kill assay; type: functional, organism-based
Staphylococcus aureus [2] = test: Ratio of MIC for Staphylococcus aureus ATCC 29213 after 20 serial passages to MIC for Staphylococcus aureus ATCC 29213; type: functional
How it was run: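 Sub-MIC serial passaging: after an initial broth microdilution MIC, cells grown at MIC/2 were transferred into a new MIC assay after each 24 h incubation, for 20 passages. MIC was plotted against days to follow resistance development. Passaging controls were norfloxacin for S. aureus and colistin for E. coli.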

Staphylococcus aureus [3] = test: Bactericidal activity against Staphylococcus aureus ATCC 29213 at 12 ug/ml after 6 hrs by time kill assay; type: functional, organism-based
How it was run: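 Time-kill: an overnight S. aureus ATCC 29213 culture was diluted 1:10,000 in Mueller-Hinton broth and grown 2 h (early exponential) or 5 h (late exponential) at 37 °C and 225 rpm. Cells were then exposed in tubes under the same conditions. At intervals, aliquots were pelleted, resuspended in PBS, serially diluted tenfold, plated on agar overnight, and counted as CFU/mL. Biological replicates were run.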

Staphylococcus aureus [4] = test: Antibacterial activity against Staphylococcus aureus; type: functional
How it was run: (§1)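 Broth microdilution per CLSI in cation-adjusted Mueller-Hinton broth; 4-6 h cultures (~10⁸ CFU/mL) diluted to ~10⁶ CFU/mL and mixed 1:1 with twofold dilutions of water-dissolved compound (256 to 0.5 µg/mL). Incubated 16-20 h at 37 °C; MIC read visually. Each concentration run in duplicate, whole experiment repeated at least twice. MRSA, KPC and NDM-1 strains were clinical isolates.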

Enterococcus faecalis = test: Antibacterial activity against Enterococcus faecalis; type: functional; how it was run: as §1
Escherichia coli [5] = test: Antibacterial activity against Escherichia coli; type: functional; how it was run: as §1
Staphylococcus aureus [6] = test: Antibacterial activity against methicillin-resistant Staphylococcus aureus; type: functional
[7] = Hemolytic activity in sheep RBC; type: ADME, cell-based, Ovis aries, Erythrocyte; details: sheep red blood cells (erythrocytes)
How it was run: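 Sheep RBCs suspended at 5% in PBS; 150 µL added to 50 µL compound dilutions (5120 to 10 µg/mL series). Incubated 1 h at 37 °C, then centrifuged; supernatant absorbance read at 540 nm. Lysis (%) = (A−A0)/(Atotal−A0)×100, with untreated 5% RBC as A0 and 0.1% Triton X-100 as total.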

Molecule: CO[C@@]1(NC(=O)[C@H](C(=O)O)c2ccc(O)cc2)C(=O)N2C(C(=O)O)=C(CSc3nnnn3C)CO[C@@H]21
- Activity (Escherichia coli [1]): inactive

Molecule: CCn1cc(C(=O)O)c(=O)c2cc(F)c(N3CCNCC3)cc21 [NORFLOXACIN]
- Ratio (Staphylococcus aureus [2]): 256

Molecule: CN[C@H](CC(C)C)C(=O)N[C@H]1C(=O)N[C@@H](CC(N)=O)C(=O)N[C@H]2C(=O)N[C@H]3C(=O)N[C@H](C(=O)N[C@H](C(=O)O)c4cc(O)cc(O)c4-c4cc3ccc4O)[C@H](O)c3ccc(c(Cl)c3)Oc3cc2cc(c3O[C@@H]2O[C@H](CO)[C@@H](O)[C@H](O)[C@H]2O[C@H]2C[C@](C)(N)[C@H](O)[C@H](C)O2)Oc2ccc(cc2Cl)[C@H]1O
- Activity (Staphylococcus aureus [3]): inactive

Molecule: H-GIGKFLKKAKKFGKAFVKLLKK-NH2
- MIC (Staphylococcus aureus [4]): 8 to 16 µg/mL
- MIC (Enterococcus faecalis): 64 µg/mL
- MIC (Escherichia coli [5]): 16 to 32 µg/mL
- MIC (Staphylococcus aureus [6]): 16 to 32 µg/mL
- HC50 [7]: 120 µg/mL
